CHOP inh: inhibitors of CHOP induction in ER stress response. AID 2732. actives 3.8% (n = 220,000). inhibition, % at 10 µM. CHO-K1 CHOP-promoter luciferase, tunicamycin-induced, 15-18 h;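 active = compounds that reduced the stress-induced luciferase reporter signal by more than about 70% of percent inhibition, limit read from the data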
iPSC survival up: enhancers of human iPSC single-cell survival | hiPSC single-cell survival, ATPlite luminescence; 100% = ROCK inhibitor wells, 0% = DMSO | survival enhancement, % at 20 µM | actives 0.044% (n = 360,000) | AID 602274; in the data active = survival enhancement above about 18%;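 also: cells exposed to compounds for 16 hours before the ATP read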
XBP1 UPR activ: activators of adaptive arm of unfolded protein response (XBP1); activation, % at 20 µM; actives 0.33% (n = 330,000); CHO-XBP1 luciferase reporter, IRE1-XBP1 UPR activation, luminescence; percent of tunicamycin response, DMSO as zero;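 active = versus positive control, 20 µM dose yields 30% or more activation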
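Material: CHO cell line with stable XBP1 luciferase reporter; buffer or medium: F12 medium containing 10% fetal bovine serum; compound: single point, 20 µM final compound, 1% DMSO; incubation: 6 h treatment, 37 °C; measured by: glow luminescence from Steady-Glo reagent; evaluation: activation, % of tunicamycin; control set: tunicamycin high, DMSO low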
Cardio protect: myocardial damage modulation in H9c2 cells; H9c2 cardiomyocytes, H2O2 injury protection, ATPLite, 2 h; protection from H2O2 cell death, % at 20 µM; actives 0.63% (n = 360,000);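 active = compounds giving at least 50% protection of heart cells from peroxide-induced death in the single-dose screen, raw or plate-pattern-corrected value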
UPR CHOP act: apoptotic UPR (CHOP) activation | activation, % at 10 µM | CHO-CHOP luciferase reporter, luminescence; percent of tunicamycin response over DMSO baseline | actives 0.34% (n = 330,000);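 active = at 10 µM dose, activation of 40% or more, normalized to positive control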
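Test system: CHO CHOP reporter cells. Input: 500 CHO-CHOP cells per well. Medium: F12 with 10% FBS. Technique: luciferase luminescence. Measure: percent activation relative to tunicamycin control. Dosing: 10 µM compound, 0.5% DMSO. Timing: 16-18 h cell attachment, then 6 h compound exposure, 37 °C.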
CHOP inh conf: confirmation of CHOP induction inhibitors | actives 45% (n = 2,100) | CHO-CHOP promoter luciferase reporter, tunicamycin-induced, luminescence | shares compounds with CHOP inh | inhibition, % at 10 µM;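 active = mean of three repeat readings of reporter signal inhibition above a set limit, cut at about 70% in these data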
Each line names hits and unclear results; the compound was inactive in the other large screens (follow-up assays come after a bar, where shown). Only a selection was taken, and hits are over-represented in it overall.

COc1cccc(-n2nnnc2S(C)(=O)=O)c1	CHOP inh 113 | CHOP inh conf 115
O=C(NCc1ccccc1Cl)c1[nH]c(C(F)(F)F)nc1-c1ccccc1	none (no result: CHOP inh, XBP1 UPR activ, UPR CHOP act)
Cc1cccc2cc3c(N)c(C#N)sc3nc12	CHOP inh 99 | CHOP inh conf 70
CCCCn1c(NS(=O)(=O)c2ccc(C)cc2)c(S(=O)(=O)c2ccccc2)c2nc3ccccc3nc21	CHOP inh 104 (no result: XBP1 UPR activ, UPR CHOP act) | CHOP inh conf 89
Cc1ccc(C)c(OCc2nc(-c3cccnc3)no2)c1	none
COc1ccc2c(c1)Cc1cc(NC(=O)c3ccccc3-c3ccccc3C(=O)O)ccc1-2	none (no result: CHOP inh, XBP1 UPR activ, UPR CHOP act)
Cc1cc(C)c(C)c(S(=O)(=O)ON2C(=O)c3ccccc3C2=O)c1C	CHOP inh 101 | CHOP inh conf 108
CCCNC(=O)C1(C)CCCN(Cc2ccc(Cl)cc2)C1 (stereo not given)	none (no result: CHOP inh, XBP1 UPR activ, UPR CHOP act)
Cc1cc(N/N=C/c2ccc(O)c(C)c2O)nc(-c2ccccc2O)n1	CHOP inh 107 (no result: XBP1 UPR activ, UPR CHOP act) | CHOP inh conf inactive
Cc1cc(CN(C)C(=O)CC2C(=O)NCCN2Cc2ccc(-c3ccccc3)cc2)on1 (stereo not given)	none (no result: CHOP inh)
CCOC(=O)[C@H]1[C@H]2COc3ccc(Cl)cc3[C@@H]2N2C(=O)c3cc(F)c(F)cc3NC(=O)[C@@]12C	none (no result: CHOP inh)
CC1(Oc2ccc(CC#N)cc2)CCN(Cc2ccc(-n3ccnc3)cc2)C1 (stereo not given)	none (no result: CHOP inh, XBP1 UPR activ, UPR CHOP act)
NC(=O)c1nsc(C(=O)N(c2cccc(O)c2)C(C(=O)NC2CCCC2)c2ccc(Cl)cc2)c1N (stereo not given)	none (no result: CHOP inh)
CC(=O)C(C(C)=O)c1c(Cl)c(O)c(O)c2c(C(=O)c3ccccc3)coc12	none (no result: CHOP inh) | CHOP inh conf 100
CCCc1ccc(S(=O)(=O)NCCc2ccncc2)cc1	none
CCn1c(=O)c(C(=O)NNS(=O)(=O)c2ccc(C)cc2)c(O)c2ccccc21	none
O=C(NNc1ccccc1Br)C(O)(c1cccc(C(F)(F)F)c1)c1cccc(C(F)(F)F)c1	CHOP inh 103 | CHOP inh conf 118
O=c1c(Cl)c(Cl)cnn1Cc1ccccc1Cl	CHOP inh 111 (no result: iPSC survival up, XBP1 UPR activ, Cardio protect, UPR CHOP act) | CHOP inh conf inactive
CC(C)CCOc1ccc(C(=O)NNC(=O)CNC(=O)c2ccccc2F)cc1	none (no result: CHOP inh)
COc1ccc2c(c1)[nH]c(=O)c1sc3ccccc3c12	CHOP inh 108 | CHOP inh conf inactive
CCOc1ccc(S(=O)(=O)Nc2ccc(F)cc2)c(C)c1C	CHOP inh 106 | CHOP inh conf inactive
CC(NC(=O)c1cccc(S(=O)(=O)N2CCCCCC2)c1)c1ccccc1 (stereo not given)	none (no result: CHOP inh)
CCOc1ccccc1NC(=O)C1(S(=O)(=O)c2ccc(Cl)cc2)CC1	none (no result: CHOP inh)
C[C@@H]1CN([C@H](C)CO)C(=O)CCCn2cc(nn2)CO[C@H]1CN(C)C(=O)Nc1ccc2c(c1)OCO2	none (no result: CHOP inh, XBP1 UPR activ, UPR CHOP act)
O=C1NCC(=O)N2C(c3ccccc3)c3[nH]c4ccccc4c3C[C@@H]12 (stereo not given in full)	none (no result: CHOP inh)
CC(=O)c1c(C)[nH]c(C(=O)OCC(=O)N(C)C)c1C	none
O=C1N/C(=N/O)S/C1=C/c1cccc([N+](=O)[O-])c1	none
Cc1cc(C)n(-c2nc(Nc3ccccc3C)nc(-n3nc(C)cc3C)n2)n1	CHOP inh 99 (no result: iPSC survival up, Cardio protect) | CHOP inh conf inactive
CCOC(=O)Cc1csc(NC(=O)Nc2ccc(OC(F)(F)F)cc2)n1	none
COc1ccc([C@H]2N[C@]3(CCCN(Cc4ccc(C(F)(F)F)cc4)C3=O)[C@H]3C(=O)N(C)C(=O)[C@@H]23)cc1	none (no result: CHOP inh, XBP1 UPR activ, UPR CHOP act)
O=C(Cn1ncc(Cl)c(Cl)c1=O)N1CCN(Cc2ccccc2)CC1	CHOP inh 107 (no result: XBP1 UPR activ, UPR CHOP act) | CHOP inh conf inactive
Cc1ccc2cc(CNC[C@H]3O[C@@H](n4cc(C)c(=O)[nH]c4=O)C[C@@H]3O)c(N3CCOCC3)nc2c1	none (no result: CHOP inh, XBP1 UPR activ, UPR CHOP act)
Oc1ccc(Cl)cc1-c1cc(-c2ccccc2)n[nH]1	CHOP inh 105 | CHOP inh conf 82
BrC(=C\c1ccccc1)/C=N/N1CCN(Cc2ccccc2)CC1	CHOP inh 98 | CHOP inh conf inactive
Cc1cc(NCCCN)nc(-c2ccccc2O)n1	CHOP inh 101 | CHOP inh conf inactive
CCOC(=O)c1c(C)[nH]c(C(=O)COC(=O)C2CC(=O)N(Cc3ccccc3)C2)c1C (stereo not given)	CHOP inh 101 | CHOP inh conf inactive
Cc1ccc(/C=N/n2c(C3CCCCC3)n[nH]c2=S)s1	CHOP inh 105 | CHOP inh conf 96
Cc1cc(Nc2ccccc2)n(-c2nc3ccccc3[nH]2)n1	none
Cc1ccc(Nc2nc(N)c([N+](=O)[O-])c(N3CCCC(C)C3)n2)cc1C (stereo not given)	CHOP inh 101 | CHOP inh conf inactive
Nc1cc(-c2ccc(Cl)cc2)nn1S(=O)(=O)c1ccc(Cl)cc1	CHOP inh 108 | CHOP inh conf inactive
O=C(O)CCCCCN1C(=O)/C(=C/c2cn(-c3ccccc3)nc2-c2cccs2)SC1=S	none (no result: CHOP inh, XBP1 UPR activ, UPR CHOP act)
CCCCC(CC)Cn1c2nc3ccccc3nc2c2c(=N)oc(C)nc21 (stereo not given)	CHOP inh 106 (no result: iPSC survival up, XBP1 UPR activ, Cardio protect, UPR CHOP act) | CHOP inh conf 104
C=CCn1c(SCC(=O)c2[nH]c(C)c(C(=O)OCC)c2C)nc2scc(-c3ccc(OC)c(OC)c3)c2c1=O	CHOP inh 106 (no result: XBP1 UPR activ, UPR CHOP act) | CHOP inh conf inactive
CN1CCN(/C=N/c2c(C#N)cnn2C)CC1	none
CCCc1ccc(C(=O)NNC(=O)c2ccc(Br)cc2)cc1	CHOP inh 99 | CHOP inh conf inactive
COc1ccc([C@H]2N[C@]3(CCCN(Cc4ccc(Br)cc4)C3=O)[C@H]3C(=O)N(C)C(=O)[C@@H]23)cc1	none (no result: CHOP inh, XBP1 UPR activ, UPR CHOP act)
Cc1cc(NCCCCCCCNc2cc(C)nc3cc([N+](=O)[O-])ccc23)c2ccc([N+](=O)[O-])cc2n1	none (no result: CHOP inh, XBP1 UPR activ, UPR CHOP act)
CCn1cc(CN(C)C(=O)/C=C/c2ccc([N+](=O)[O-])cc2)c(C)n1	CHOP inh 96 | CHOP inh conf inactive
O=c1[nH]cnc2scc(-c3ccc(-c4ccccc4)cc3)c12	CHOP inh 96 (no result: XBP1 UPR activ, UPR CHOP act) | CHOP inh conf inactive
OC(CNCCc1ccc(C(F)(F)F)cc1)COc1cccc2ccccc12 (stereo not given)	CHOP inh 108 | CHOP inh conf 134
CCCCCCCCNCCS(=O)(=O)NC1CCCCC1	none (no result: CHOP inh, XBP1 UPR activ, UPR CHOP act)
NNc1nc2cccnc2n(CCNc2ncc(C(F)(F)F)cc2Cl)c1=O	none
Cc1cccc2sc(NC(=O)c3ccc(Cl)s3)nc12	none
CC1=C(C(=O)N2CCCCCC2)CC(CC(=O)NC(c2ccccc2)c2ccccc2)C(=O)N1CCC1=CCCCC1 (stereo not given)	none (no result: CHOP inh, XBP1 UPR activ, Cardio protect, UPR CHOP act)
CCN1CCN(c2cc(C)c3cc(NC(=S)N4CCN(c5ccc(F)cc5)CC4)ccc3n2)CC1	CHOP inh 106 | CHOP inh conf inactive

Assay outcomes as filed in PubChem.
